Data: ChEMBL document CHEMBL3085673, “The design of a novel series of muscarinic receptor antagonists leading to AZD8683, a potential inhaled treatment for COPD” (Bioorg Med Chem Lett, 2013)

How the values were obtained:
[1] = target: Muscarinic acetylcholine receptor M3 (Homo sapiens, UniProt P20309); assay: Displacement of [3H]NMS from recombinant human M3 receptor expressed in CHO-K1 cells after 16 hrs by SPA method; type: cell-based
How it was run: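 Nonspecific binding defined with atropine 1 µM; eight total-binding replicates per plate. Incubated at room temperature at least 16 h to equilibrium before counting; n ≥ 2.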

[2] = Intrinsic clearance in human liver microsomes; type: ADME; settings: read-out: CLH
[3] = Plasma protein binding in human; type: ADME, cell-free; settings: for fraction unbound: read-out: PPB (converted)
[4] = target: Muscarinic acetylcholine receptor M3 (Cavia porcellus, UniProt Q8VH26); assay: Antagonist activity at M3 receptor in Dunkin-Hartley guinea pig trachea assessed as inhibition of methacholine-induced airway smooth muscle contraction after 1 to 4 hrs; settings: read-out: pA2 (converted)
How it was run: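 Isolated guinea pig tracheal rings equilibrated 1 h, re-tensioned to 1 g, primed with methacholine, then a cumulative methacholine curve (3 × 10^-9 to 3 × 10^-5 M). Vehicle or compound equilibrated 1 or 4 h before a second curve (3 × 10^-9 to 1 × 10^-3 M final). Isometric force as % of curve-1 maximum. pA2 calculated from vehicle and test A50 values; n = 2.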

[5] = Half life in guinea pig lung administered via intratracheal instillation at 1 ug/kg by HPLC-MS analysis; type: ADME, tissue-based, Cavia porcellus; settings: inhaled or intranasal, 0.001 mg/kg
How it was run: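 Halothane-anaesthetised guinea pigs given 1 μg/kg by intratracheal instillation. Lungs collected at 0.25-24 h after barbiturate overdose, homogenised in phosphate buffer and added to ice-cold methanol. Supernatant analysed by mass spectrometry/HPLC.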

Cavia porcellus = assay: Toxicity in guinea pig assessed as reduction of pilocarpine-induced salivation administered via intranasal administered for 4 hrs followed by pilocarpine challenge measured every 5 mins for 15 mins; type: organism-based
How it was run: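 Compound or vehicle given intranasally under halothane. At 4 h, animals were anaesthetised with urethane and the mouth dried with gauze for 5 min. Baseline saliva taken on a pre-weighed pad over 5 min. Pilocarpine 0.6 mg/kg given subcutaneously, then pads replaced every 5 min for 15 min and saliva quantified by pad weight gain.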

Muscarinic acetylcholine receptor M3 (Cavia porcellus, UniProt Q8VH26), sequence (Q8VH26 whole entry): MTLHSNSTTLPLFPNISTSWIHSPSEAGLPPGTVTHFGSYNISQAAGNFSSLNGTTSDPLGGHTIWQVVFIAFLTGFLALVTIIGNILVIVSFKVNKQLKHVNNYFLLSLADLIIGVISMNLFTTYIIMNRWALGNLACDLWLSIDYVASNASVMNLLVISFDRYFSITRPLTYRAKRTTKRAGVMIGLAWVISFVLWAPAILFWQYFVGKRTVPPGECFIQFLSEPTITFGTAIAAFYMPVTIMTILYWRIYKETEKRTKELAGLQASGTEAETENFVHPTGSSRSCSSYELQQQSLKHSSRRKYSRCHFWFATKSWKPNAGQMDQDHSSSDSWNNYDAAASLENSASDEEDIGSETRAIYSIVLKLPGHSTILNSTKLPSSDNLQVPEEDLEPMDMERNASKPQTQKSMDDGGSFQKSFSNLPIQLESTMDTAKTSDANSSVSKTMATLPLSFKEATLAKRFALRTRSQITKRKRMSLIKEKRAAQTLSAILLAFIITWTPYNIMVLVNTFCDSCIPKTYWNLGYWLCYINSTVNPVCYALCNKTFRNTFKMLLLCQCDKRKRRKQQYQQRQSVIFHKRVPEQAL
Muscarinic acetylcholine receptor M3 (Homo sapiens, UniProt P20309), sequence (P20309 whole entry): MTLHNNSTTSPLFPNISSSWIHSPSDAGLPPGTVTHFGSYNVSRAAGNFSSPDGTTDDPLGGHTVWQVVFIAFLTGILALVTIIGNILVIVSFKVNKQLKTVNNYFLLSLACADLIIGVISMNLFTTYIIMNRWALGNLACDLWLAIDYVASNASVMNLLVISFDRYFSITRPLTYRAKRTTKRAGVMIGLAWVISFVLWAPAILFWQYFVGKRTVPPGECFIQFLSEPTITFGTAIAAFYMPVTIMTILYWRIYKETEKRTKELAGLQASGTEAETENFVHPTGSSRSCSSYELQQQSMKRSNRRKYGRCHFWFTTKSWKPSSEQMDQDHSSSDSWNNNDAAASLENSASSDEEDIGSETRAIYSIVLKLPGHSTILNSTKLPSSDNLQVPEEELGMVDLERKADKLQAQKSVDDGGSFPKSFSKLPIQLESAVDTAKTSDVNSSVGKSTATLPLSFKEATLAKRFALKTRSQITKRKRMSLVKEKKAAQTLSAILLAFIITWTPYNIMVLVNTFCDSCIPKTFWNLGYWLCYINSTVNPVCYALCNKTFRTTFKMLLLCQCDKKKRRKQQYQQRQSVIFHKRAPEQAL

SMILES	IC50 [1] [nM]	microsomal CLint [2] [µL/min/mg]	fraction unbound [3]	Kb [4] [nM]	half-life [5] [h]	PPB [3]	EC50 (Cavia porcellus) [µg/kg]
O=C(C[N+]12CCC(CC1)[C@@H](OC(=O)C1(C3=CC=CC3)CCCCCC1)C2)Nc1ncco1	12.6	66	0.15	–	–	–	–
O=C(C[N+]12CCC(CC1)[C@@H](OC(=O)C1(C3=CC=CC3)CCCCCC1)C2)Nc1cncc(Cl)n1	0.1	51	0.015	0.501	–	–	–
O=C(O[C@H]1C[N+]2(CCc3ccccc3)CCC1CC2)C1(C2=CC=CC2)CCCCCC1	0.0794	105	0.007	0.316	–	–	–
O=C(C[N+]12CCC(CC1)[C@@H](OC(=O)C1(C3=CC=CC3)CCCCCC1)C2)Nc1ccncc1	2.51	39	0.05	–	–	–	–
Cc1ccc(CC[N+]23CCC(CC2)[C@@H](OC(=O)C2(C4=CC=CC4)CCCCCC2)C3)s1	0.0631	130	0.01	0.316	–	–	–
CC(C)(C)c1cc(NC(=O)C[N+]23CCC(CC2)[C@@H](OC(=O)C2(C4=CC=CC4)CCCCCC2)C3)no1	10	–	–	–	–	–	–
O=C(C[N+]12CCC(CC1)[C@@H](OC(=O)C1(C3=CC=CC3)CCCCCC1)C2)N1CCOCC1	100	15	–	–	–	–	–
O=C(C[N+]12CCC(CC1)[C@@H](OC(=O)C1(C3=CC=CC3)CCCCCC1)C2)Nc1ncns1	0.398	25	–	–	–	–	–
C[N+]12CCC(CC1)[C@@H](OC(=O)C1(C3=CC=CC3)CCCCCC1)C2	2.51	34	0.27	–	–	–	–
Cn1ccc(CCC[N+]23CCC(CC2)[C@@H](OC(=O)C2(C4=CC=CC4)CCCCCC2)C3)n1	0.501	63	0.06	–	–	–	–
O=C(C[N+]12CCC(CC1)[C@@H](OC(=O)C1(C3=CC=CC3)CCCCCC1)C2)Nc1ccccc1	0.251	27	0.006	–	–	–	–
O=C(O[C@H]1C[N+]2(CCOCc3ccccc3)CCC1CC2)C1(C2=CC=CC2)CCCCCC1	0.126	120	0.03	3.98	–	–	–
O=C(C[N+]12CCC(CC1)[C@@H](OC(=O)C1(C3=CC=CC3)CCCCCC1)C2)Nc1ccncn1	0.158	–	0.11	–	–	–	–
O=C(O[C@H]1C[N+]2(CCc3cccc(Cl)c3)CCC1CC2)C1(C2=CC=CC2)CCCCCC1	< 0.0398	72	0.005	0.251	–	–	–
O=C(C[N+]12CCC(CC1)[C@@H](OC(=O)C1(C3=CC=CC3)CCCCCC1)C2)Nc1ncccc1F	0.251	49	0.06	–	–	–	–
Cc1cnc(NC(=O)C[N+]23CCC(CC2)[C@@H](OC(=O)C2(C4=CC=CC4)CCCCCC2)C3)cn1	0.794	27	0.04	–	–	–	–
O=C(C[N+]12CCC(CC1)[C@@H](OC(=O)C1(C3=CC=CC3)CCCCCC1)C2)Nc1cccc(C(F)(F)F)n1	2.51	–	0.004	–	–	–	–
N#Cc1ccc(CC[N+]23CCC(CC2)[C@@H](OC(=O)C2(C4=CC=CC4)CCCCCC2)C3)cc1	3.16	49	–	–	–	–	–
Cc1nccc(NC(=O)C[N+]23CCC(CC2)[C@@H](OC(=O)C2(C4=CC=CC4)CCCCCC2)C3)n1	0.398	–	–	–	–	–	–
NC(=O)C[N+]12CCC(CC1)[C@@H](OC(=O)C1(C3=CC=CC3)CCCCCC1)C2	0.2	19	0.18	0.0794	11.4	–	–
O=C(C[N+]12CCC(CC1)[C@@H](OC(=O)C1(C3=CC=CC3)CCCCCC1)C2)Nc1cccc(F)c1	0.126	17	0.003	3.16	–	–	–
O=C(C[N+]12CCC(CC1)[C@@H](OC(=O)C1(C3=CC=CC3)CCCCCC1)C2)NCCNC(=O)c1cnccn1	3.16	74	–	–	–	–	–
O=C(O[C@H]1C[N+]2(CCOc3ccccc3)CCC1CC2)C1(C2=CC=CC2)CCCCCC1	0.158	106	0.04	0.398	–	–	–
O=C(O[C@H]1C[N+]2(Cc3ccc(F)c(F)c3)CCC1CC2)C1(C2=CC=CC2)CCCCCC1	39.8	55	–	–	–	–	–
O=C(O[C@H]1C[N+]2(Cc3csc(-c4ccccc4)n3)CCC1CC2)C1(C2=CC=CC2)CCCCCC1	25.1	133	–	–	–	–	–
O=C(O[C@H]1C[N+]2(CCCOc3ccccc3)CCC1CC2)C(O)(c1cccs1)c1cccs1.[Br-] [ACLIDINIUM BROMIDE]	–	> 145	–	–	–	ND(Unstable)	–

SMILES	IC50 [1] [nM]	microsomal CLint [2] [µL/min/mg]	fraction unbound [3]	Kb [4] [nM]	half-life [5] [h]	PPB [3]	EC50 (Cavia porcellus) [µg/kg]
O=C(O[C@H]1C[N+]2(CCCc3ccncc3)CCC1CC2)C1(c2cccs2)CCCCCC1	0.0501	55	0.06	0.1	–	–	–
Cc1ccnc(NC(=O)C[N+]23CCC(CC2)[C@@H](OC(=O)C2(C4=CC=CC4)CCCCCC2)C3)c1	0.794	30	0.018	–	–	–	–
O=C(C[N+]12CCC(CC1)[C@@H](OC(=O)C1(C3=CC=CC3)CCCCCC1)C2)Nc1ccc(F)cn1	0.631	–	0.024	–	–	–	–
COc1cccc(C[N+]23CCC(CC2)[C@@H](OC(=O)C2(C4=CC=CC4)CCCCCC2)C3)c1	3.16	–	–	–	–	–	–
Cc1ccc(NC(=O)C[N+]23CCC(CC2)[C@@H](OC(=O)C2(C4=CC=CC4)CCCCCC2)C3)nn1	0.794	16	0.1	–	–	–	–
O=C(O[C@H]1C[N+]2(Cc3ccn(-c4ccccc4)n3)CCC1CC2)C1(C2=CC=CC2)CCCCCC1	0.398	103	–	–	–	–	–
O=C(O[C@H]1C[N+]2(Cc3cc(-c4ccccc4)on3)CCC1CC2)C1(C2=CC=CC2)CCCCCC1	0.0794	79	0.005	3.16	12.1	–	–
O=C(C[N+]12CCC(CC1)[C@@H](OC(=O)C1(C3=CC=CC3)CCCCCC1)C2)Nc1cccnn1	0.158	70	0.1	0.0794	42.4	–	> 10
O=C(O[C@H]1C[N+]2(Cc3ccccc3)CCC1CC2)C1(C2=CC=CC2)CCCCCC1	39.8	68	–	–	–	–	–
O=C(C[N+]12CCC(CC1)[C@@H](OC(=O)C1(C3=CC=CC3)CCCCCC1)C2)Nc1ccc(C(F)(F)F)nn1	2.51	–	–	–	–	–	–
O=C(C[N+]12CCC(CC1)[C@H](OC(=O)C1(C3=CC=CC3)CCCCCC1)C2)Nc1ccccn1	31.6	–	–	–	–	–	–
O=C(O[C@H]1C[N+]2(Cc3nc4ccccc4o3)CCC1CC2)C1(C2=CC=CC2)CCCCCC1	0.1	78	0.023	0.158	13	–	> 10
Cc1ccc(CCC[N+]23CCC(CC2)[C@@H](OC(=O)C2(C4=CC=CC4)CCCCCC2)C3)cn1	0.158	77	0.05	–	19.2	–	–
Cc1cncc(NC(=O)C[N+]23CCC(CC2)[C@@H](OC(=O)C2(C4=CC=CC4)CCCCCC2)C3)n1	0.631	27	–	–	–	–	–
O=C(C[N+]12CCC(CC1)[C@@H](OC(=O)C1(C3=CC=CC3)CCCCCC1)C2)Nc1cc[nH]n1	0.1	37	0.05	–	–	–	–
O=C(C[N+]12CCC(CC1)[C@@H](OC(=O)C1(C3=CC=CC3)CCCCCC1)C2)Nc1cccnc1	0.2	40	0.04	–	–	–	–
O=C(O[C@H]1C[N+]2(CCCc3nc4ccccc4o3)CCC1CC2)C1(C2=CC=CC2)CCCCCC1	–	–	0.04	–	9.3	–	–
Cc1ccc(NC(=O)C[N+]23CCC(CC2)[C@@H](OC(=O)C2(C4=CC=CC4)CCCCCC2)C3)cn1	0.794	–	–	–	–	–	–
O=C(C[N+]12CCC(CC1)[C@@H](OC(=O)C1(C3=CC=CC3)CCCCCC1)C2)NCCCNC(=O)c1ccccn1	6.31	101	0.026	–	–	–	–
Cc1cc(NC(=O)C[N+]23CCC(CC2)[C@@H](OC(=O)C2(C4=CC=CC4)CCCCCC2)C3)ncn1	1	26	0.2	–	–	–	–
C[N+]1(C)CCC(OC(=O)C2(c3ccccc3)CCCCCC2)CC1	0.251	20	0.27	–	–	–	–
Cc1ccc(NC(=O)C[N+]23CCC(CC2)[C@@H](OC(=O)C2(C4=CC=CC4)CCCCCC2)C3)nc1	0.501	51	0.019	–	–	–	–
Cc1ccc(CCC[N+]23CCC(CC2)[C@@H](OC(=O)C2(C4=CC=CC4)CCCCCC2)C3)c(C)n1	1	50	0.04	–	–	–	–
O=C(C[N+]12CCC(CC1)[C@@H](OC(=O)C1(C3=CC=CC3)CCCCCC1)C2)Nc1cncnc1	0.631	32	–	–	–	–	–
O=C(C[N+]12CCC(CC1)[C@@H](OC(=O)C1(C3=CC=CC3)CCCCCC1)C2)Nc1ccc(C(F)(F)F)nc1	0.251	5	–	–	–	–	–
O=C(C[N+]12CCC(CC1)[C@@H](OC(=O)C1(C3=CC=CC3)CCCCCC1)C2)Nc1nncs1	7.94	39	0.06	–	–	–	–
